Source: ChEMBL document CHEMBL1143159, “Indole-2-amide based biochemical antagonist of Dishevelled PDZ domain interaction down-regulates Dishevelled-driven Tcf transcriptional activity” (Bioorg Med Chem Lett, 2008)
Calls of active or inactive are those of the source. No cut-off for these calls is given here.

Columns and labels:
[1] = target: T1, Segment polarity protein dishevelled homolog DVL-3 (Homo sapiens, UniProt Q92997); assay: Antagonist activity at human Dvl3 assessed as inhibition of interaction between Dvl3 PDZ domain and […] by alphaScreen assay; assay type: functional
T1 sequence (Q92997 whole entry): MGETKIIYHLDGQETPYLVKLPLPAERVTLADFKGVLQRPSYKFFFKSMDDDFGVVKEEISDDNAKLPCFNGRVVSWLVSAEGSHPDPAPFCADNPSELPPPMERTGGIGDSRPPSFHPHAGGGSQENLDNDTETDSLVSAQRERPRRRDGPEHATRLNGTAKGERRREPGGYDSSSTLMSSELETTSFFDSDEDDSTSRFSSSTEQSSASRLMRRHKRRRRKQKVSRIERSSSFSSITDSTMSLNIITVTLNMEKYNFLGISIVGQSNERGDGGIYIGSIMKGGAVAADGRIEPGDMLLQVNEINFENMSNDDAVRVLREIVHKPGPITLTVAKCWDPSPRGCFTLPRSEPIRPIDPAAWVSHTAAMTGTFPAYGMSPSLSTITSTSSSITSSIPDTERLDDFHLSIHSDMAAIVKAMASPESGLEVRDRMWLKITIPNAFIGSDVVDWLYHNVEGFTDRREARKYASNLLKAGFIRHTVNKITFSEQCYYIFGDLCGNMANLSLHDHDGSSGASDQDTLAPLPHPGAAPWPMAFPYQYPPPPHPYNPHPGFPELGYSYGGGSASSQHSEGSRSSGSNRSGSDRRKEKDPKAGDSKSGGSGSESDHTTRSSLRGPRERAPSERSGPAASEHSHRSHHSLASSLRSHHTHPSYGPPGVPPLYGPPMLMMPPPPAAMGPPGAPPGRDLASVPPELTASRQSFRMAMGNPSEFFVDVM
In short: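 Competitive AlphaScreen energy-transfer assay for binding of the Dvl PDZ domain to the Fz7 PDZ-binding region. IC50 fitted from binding curves, each the mean of three independent experiments.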

[2] = tested on: SJRH30; assay: Induction of apoptosis in human Rh30 cells assessed as caspase 3 activation at 100 uM after 2 days; assay type: functional, cell-based
In short: (§1)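 HepG2 hepatocellular carcinoma, Rh30 rhabdomyosarcoma and hTERT-immortalized BJ foreskin fibroblast cells were exposed to compound at 100 μM for 2 days. Caspase-3/7 activity was then read with Caspase3/7-Glo reagent and expressed as a proportion of the DMSO control (set to 1), as the mean of three independent experiments.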

[3] = tested on: BJ; assay: Induction of apoptosis in human BJ cells assessed as caspase 3 activation at 100 uM after 2 days; assay type: functional, cell-based; in short: as §1
[4] = tested on: SJRH30; assay: Induction of apoptosis in human Rh30 cells assessed as caspase 7 activation at 100 uM after 2 days; assay type: functional, cell-based; in short: as §1
[5] = tested on: BJ; assay: Induction of apoptosis in human BJ cells assessed as caspase 7 activation at 100 uM after 2 days; assay type: functional, cell-based; in short: as §1
[6] = tested on: HepG2; assay: Induction of apoptosis in human HepG2 cells assessed as caspase 7 activation at 100 uM after 2 days; assay type: functional, cell-based; in short: as §1
[7] = tested on: HepG2; assay: Induction of apoptosis in human HepG2 cells assessed as caspase 3 activation at 100 uM after 2 days; assay type: functional, cell-based; in short: as §1
[8] = target: T2, Segment polarity protein dishevelled homolog DVL-1 (Homo sapiens, UniProt O14640); assay: Antagonist activity at human Dvl1 assessed as inhibition of interaction between Dvl1 PDZ domain and […] by alphaScreen assay; assay type: functional
T2 sequence (O14640 whole entry): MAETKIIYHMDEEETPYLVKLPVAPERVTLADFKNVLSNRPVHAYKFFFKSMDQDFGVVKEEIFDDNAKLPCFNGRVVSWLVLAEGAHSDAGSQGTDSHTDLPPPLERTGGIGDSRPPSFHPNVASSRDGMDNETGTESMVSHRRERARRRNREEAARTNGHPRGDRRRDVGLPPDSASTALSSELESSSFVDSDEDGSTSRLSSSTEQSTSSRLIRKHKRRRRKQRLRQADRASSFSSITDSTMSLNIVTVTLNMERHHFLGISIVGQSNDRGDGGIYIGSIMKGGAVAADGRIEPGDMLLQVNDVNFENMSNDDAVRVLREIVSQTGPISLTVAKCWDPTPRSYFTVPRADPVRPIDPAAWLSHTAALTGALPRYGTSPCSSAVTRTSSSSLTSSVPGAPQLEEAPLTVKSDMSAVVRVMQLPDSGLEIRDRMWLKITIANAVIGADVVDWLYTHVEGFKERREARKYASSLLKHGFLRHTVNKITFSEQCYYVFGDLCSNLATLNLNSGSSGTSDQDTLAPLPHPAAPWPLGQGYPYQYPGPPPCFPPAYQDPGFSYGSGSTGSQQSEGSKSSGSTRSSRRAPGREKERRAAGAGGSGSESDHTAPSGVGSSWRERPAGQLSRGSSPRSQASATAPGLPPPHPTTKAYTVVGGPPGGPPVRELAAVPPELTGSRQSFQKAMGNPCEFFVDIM

Structure (SMILES)	IC50 [1] [µM]	IC50 [8] [µM]	Activity [2]	Activity [3]	Activity [4]	Activity [5]	Activity [6]	Activity [7]
COC(=O)c1cc2c(CCc3ccccc3)c(C(=O)NC3CCCCC3)[nH]c2cc1C	57							
Cc1cc2[nH]c(C(=O)NCc3ccccc3)c(CCc3ccccc3)c2cc1C(=O)O	291		Active	inactive	Active	inactive	Active	Active
Cc1cc2[nH]c(C(=O)NCC3CC3)c(CCc3ccccc3)c2cc1C(=O)O	> 500	> 500						
CCC(C)CNC(=O)c1[nH]c2cc(C)c(C(=O)O)cc2c1CCc1ccccc1 (stereo not drawn)	160		Active	inactive	Active	inactive	Active	Active
Cc1cc2[nH]c(C(=O)NC(C)(C)C)c(CCc3ccccc3)c2cc1C(=O)O	> 500	> 500						

Continued, in another order:

IC50 [1] [µM]	IC50 [8] [µM]	Structure (SMILES)	Activity [2]	Activity [3]	Activity [4]	Activity [5]	Activity [6]	Activity [7]
309		Cc1cc2[nH]c(C(=O)NCC3CCCCC3)c(CCc3ccccc3)c2cc1C(=O)O						
92		Cc1cc2c(cc1C(=O)O)c(CCc1ccccc1)c(C(=O)NC1CCCCC1)n2C	Active	inactive	Active	inactive	Active	Active
> 500	> 500	Cc1cc2[nH]c(C(=O)NCCC(=O)O)c(CCc3ccccc3)c2cc1C(=O)O						
23		Cc1cc2[nH]c(C(=O)NC3CCCCC3)c(CCc3ccccc3)c2cc1C(=O)O	Active	inactive	Active	inactive	Active	Active
> 500	> 500	CCCNC(=O)c1[nH]c2cc(C)c(C(=O)O)cc2c1CCc1ccccc1						
